{
  "source": "ChEMBL document CHEMBL1126587",
  "about": "“Novel 6-alkoxypurine 2',3'-dideoxynucleosides as inhibitors of the cytopathic effect of the human immunodeficiency virus” (J Med Chem, 1993)",
  "proteins": {"B1": {"name": "Adenosine deaminase (Bos taurus), P56658 (protein)", "chain": "MAQTPAFNKPKVELHVHLDGAIKPETILYYGRKRGIALPADTPEELQNIIGMDKPLSLPEFLAKFDYYMPAIAGCREAVKRIAYEFVEMKAKDGVVYVEVRYSPHLLANSKVEPIPWNQAEGDLTPDEVVSLVNQGLQEGERDFGVKVRSILCCMRHQPSWSSEVVELCKKYREQTVVAIDLAGDETIEGSSLFPGHVKAYAEAVKSGVHRTVHAGEVGSANVVKEAVDTLKTERLGHGYHTLEDATLYNRLRQENMHFEVCPWSSYLTGAWKPDTEHPVVRFKNDQVNYSLNTDDPLIFKSTLDTDYQMTKNEMGFTEEEFKRLNINAAKSSFLPEDEKKELLDLLYKAYGMPSPASAEQCL"}},
  "key": {"[1]": {"substrate": "Nc1ncnc2c1ncn2[C@H]1CC[C@@H](CO)O1", "assay": "Compound was tested for adenosine deaminase assay in calf intestine", "method_in_brief": "(§1)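 Calf intestinal adenosine deaminase, dialyzed against deionized water to remove ammonium sulfate. Dealkoxylation/deamination followed spectrophotometrically at 25 °C, pH 6.8 (adenosine: Δε −5.85 mM⁻¹cm⁻¹ at 270 nm). Km from initial velocity analysis. Relative velocity compares 100 μM dideoxynucleoside against 100 μM adenosine.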"}, "[2]": {"substrate": "COc1ncnc2c1ncn2C1CCC(CO)O1", "assay": "(§2) Michaelis-Menten constant for adenosine deaminase assay in calf intestine", "method_in_brief": "as §1"}, "[3]": {"substrate": "CCOc1ncnc2c1ncn2C1CCC(CO)O1", "assay": "as §2", "method_in_brief": "as §1"}},
  "data": [
    {"protein": "B1", "values": [
      {"measurement": "Km", "setting": "[1]", "result": 45, "unit": "µM"},
      {"measurement": "Km", "setting": "[2]", "result": 150, "unit": "µM"},
      {"measurement": "Km", "setting": "[3]", "result": 650, "unit": "µM"}
    ]}
  ]
}
